Measured values published in ChEMBL document CHEMBL1134010, “Syntheses and antifungal activities of novel 3-amido bearing pseudomycin analogues” (Bioorg Med Chem Lett, 2001).
Converted amounts (≈) assume the structure as drawn. Positions of bridges follow the written chain, without caps; N, C: chain ends. Non-standard residues stand in square brackets, D forms with d. Residues, ends and D or L forms follow the SMILES beside them. Groups on a side chain read outwards from the residue. *: point of attachment. Tetradecanoyl(3R-OH) = CCCCCCCCCCC[C@@H](O)CC(=O)*; Asp(3S-OH) = N[C@H](C(=O)O)[C@H](O)C(=O)O; Thr(4-Cl) = N[C@H](C(=O)O)[C@H](O)CCl; aThr = C[C@H](O)[C@H](N)C(=O)O; dDab = NCC[C@@H](N)C(=O)O; Dab = NCC[C@H](N)C(=O)O; Dhb = C/C=C(\N)C(=O)O; X1 = CCN(CC)CCN*

What was measured:
Candida albicans [1] = test: In vitro minimum inhibitory concentration (MIC) against Candida albicans.; format: functional
Outline: (§1)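 Tested against Candida albicans, Cryptococcus neoformans and Aspergillus fumigatus, with PSB as positive control. MIC is taken as the lowest drug concentration giving 90–100% inhibition of visible growth relative to drug-free controls.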

Candida albicans [2] = test: In vivo efficacy against murine Candidiasis dosed four times by intraperitoneal administration post-infection using Reed and Muench method.; format: functional; conditions: ip
Outline: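 Systemic candidiasis in mice, with PSB and amphotericin B as positive controls. Analogues were given at 20, 10 and 5 mg/kg, four doses at 0, 4, 24 and 48 post-infection. ED50 is the dose giving 50% survival relative to untreated infected animals, calculated by the Reed and Muench method.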

Aspergillus fumigatus = test: In vitro minimum inhibitory concentration (MIC) against Aspergillus fumigatus.; format: functional; outline: as §1
Cryptococcus neoformans = test: In vitro minimum inhibitory concentration (MIC) against Cryptococcus neoformans.; format: functional; outline: as §1
Mus musculus [3] = test: Toxicity at a dose of 100 mg/kg in mice; Death; conditions: in vivo
Mus musculus [4] = test: Toxicity at a dose of 125 mg/kg in mice; Death; conditions: in vivo

Row | MIC (Candida albicans [1]) [mg/L] | MIC (Aspergillus fumigatus) [mg/L] | MIC (Cryptococcus neoformans) [mg/L] | Compound | ED50 (Candida albicans [2]) [mg/kg] | Toxicity (Mus musculus [3]) | Toxicity (Mus musculus [4])
1 | 20 (≈ 15 µM) | > 20 | 5 (≈ 3.75 µM) | C/C=C1\NC(=O)[C@H]([C@H](C)O)NC(=O)[C@H](CCN)NC(=O)[C@H](CCCCN)NC(=O)[C@H](CC(=O)NCCCCCCCCC)NC(=O)[C@@H](CCN)NC(=O)[C@@H](NC(=O)C[C@H](O)CCCCCCCCCCC)COC(=O)[C@H]([C@H](O)CCl)NC(=O)[C@H]([C@H](O)C(=O)O)NC1=O | > 20 |  | 
2 | 10 (≈ 7.66 µM) | 10 (≈ 7.66 µM) | < 0.01 | C/C=C1\NC(=O)[C@H]([C@H](C)O)NC(=O)[C@H](CCN)NC(=O)[C@H](CCCCN)NC(=O)[C@H](CC(=O)NCCN(CC)CC)NC(=O)[C@@H](CCN)NC(=O)[C@@H](NC(=O)C[C@H](O)CCCCCCCCCCC)COC(=O)[C@H]([C@H](O)CCl)NC(=O)[C@H]([C@H](O)C(=O)O)NC1=O ({Tetradecanoyl(3R-OH)}-S[dDab]D(X1)K[Dab][aThr][Dhb][Asp(3S-OH)][Thr(4-Cl)]; ester 1-C) | 4.9 |  | 
3 | 1 (≈ 0.782 µM) | 20 (≈ 15.6 µM) | 0.01 (≈ 0.00782 µM) | C/C=C1\NC(=O)[C@H]([C@H](C)O)NC(=O)[C@H](CCN)NC(=O)[C@H](CCCCN)NC(=O)[C@H](CC(=O)NCC(=O)OC)NC(=O)[C@@H](CCN)NC(=O)[C@@H](NC(=O)C[C@H](O)CCCCCCCCCCC)COC(=O)[C@H]([C@H](O)CCl)NC(=O)[C@H]([C@H](O)C(=O)O)NC1=O ({Tetradecanoyl(3R-OH)}-S[dDab]D([Gly-OMe])K[Dab][aThr][Dhb][Asp(3S-OH)][Thr(4-Cl)]; ester 1-C) | < 5 |  | 
4 | 0.625 (≈ 0.506 µM) | 20 (≈ 16.2 µM) | 0.156 (≈ 0.126 µM) | C/C=C1\NC(=O)[C@H]([C@H](C)O)NC(=O)[C@H](CCN)NC(=O)[C@H](CCCCN)NC(=O)[C@H](CC(=O)NCC)NC(=O)[C@@H](CCN)NC(=O)[C@@H](NC(=O)C[C@H](O)CCCCCCCCCCC)COC(=O)[C@H]([C@H](O)CCl)NC(=O)[C@H]([C@H](O)C(=O)O)NC1=O |  |  | 
5 | 0.312 (≈ 0.23 µM) | 20 (≈ 14.7 µM) | < 0.01 | C/C=C1\NC(=O)[C@H]([C@@H](C)O)NC(=O)[C@H](CCN)NC(=O)[C@H](CCCCN)NC(=O)[C@H](CC(=O)N[C@@H](Cc2c[nH]cn2)C(=O)OC)NC(=O)[C@@H](CCN)NC(=O)[C@@H](NC(=O)C[C@H](O)CCCCCCCCCCC)COC(=O)[C@H]([C@H](O)CCl)NC(=O)[C@H]([C@H](O)C(=O)O)NC1=O | < 5 |  | 
6 | 5 (≈ 3.87 µM) | 20 (≈ 15.5 µM) | < 0.01 | C/C=C1\NC(=O)[C@H]([C@H](C)O)NC(=O)[C@H](CCN)NC(=O)[C@H](CCCCN)NC(=O)[C@H](CC(=O)N(C)CCN(C)C)NC(=O)[C@@H](CCN)NC(=O)[C@@H](NC(=O)C[C@H](O)CCCCCCCCCCC)COC(=O)[C@H]([C@H](O)CCl)NC(=O)[C@H]([C@H](O)C(=O)O)NC1=O | 4 |  | 
7 | 0.312 (≈ 0.244 µM) | > 20 | < 0.01 | C/C=C1\NC(=O)[C@H]([C@H](C)O)NC(=O)[C@H](CCN)NC(=O)[C@H](CCCCN)NC(=O)[C@H](CC(=O)NCCC(C)C)NC(=O)[C@@H](CCN)NC(=O)[C@@H](NC(=O)C[C@H](O)CCCCCCCCCCC)COC(=O)[C@H]([C@H](O)CCl)NC(=O)[C@H]([C@H](O)C(=O)O)NC1=O | 10.9 |  | 
8 | 1.25 (≈ 0.913 µM) | > 20 | 1.25 (≈ 0.913 µM) | C/C=C1\NC(=O)[C@H]([C@@H](C)O)NC(=O)[C@H](CCN)NC(=O)[C@H](CCCCN)NC(=O)[C@H](CC(=O)N[C@@H](Cc2ccccc2)C(=O)OC)NC(=O)[C@@H](CCN)NC(=O)[C@@H](NC(=O)C[C@H](O)CCCCCCCCCCC)COC(=O)[C@H]([C@H](O)CCl)NC(=O)[C@H]([C@H](O)C(=O)O)NC1=O | > 15 |  | 
9 | 10 (≈ 7.74 µM) | 10 (≈ 7.74 µM) | < 0.01 | C/C=C1\NC(=O)[C@H]([C@H](C)O)NC(=O)[C@H](CCN)NC(=O)[C@H](CCCCN)NC(=O)[C@H](CC(=O)NCCCN(C)C)NC(=O)[C@@H](CCN)NC(=O)[C@@H](NC(=O)C[C@H](O)CCCCCCCCCCC)COC(=O)[C@H]([C@H](O)CCl)NC(=O)[C@H]([C@H](O)C(=O)O)NC1=O | < 5 |  | 

Row | Compound | MIC (Candida albicans [1]) [mg/L] | MIC (Aspergillus fumigatus) [mg/L] | MIC (Cryptococcus neoformans) [mg/L] | ED50 (Candida albicans [2]) [mg/kg] | Toxicity (Mus musculus [3]) | Toxicity (Mus musculus [4])
10 | C/C=C1\NC(=O)[C@H]([C@@H](C)O)NC(=O)[C@H](CCN)NC(=O)[C@H](CCCCN)NC(=O)[C@H](CC(=O)N[C@@H](CCCCN)C(=O)OC)NC(=O)[C@@H](CCN)NC(=O)[C@@H](NC(=O)C[C@H](O)CCCCCCCCCCC)COC(=O)[C@H]([C@H](O)CCl)NC(=O)[C@H]([C@H](O)C(=O)O)NC1=O | 1.25 (≈ 0.926 µM) | > 20 | < 0.01 | < 5 | Death | Death
